In ChEMBL document CHEMBL1800016, “Novel thiazolidinedione derivatives with anti-obesity effects: dual action as PTP1B inhibitors and PPAR-γ activators” (Bioorg Med Chem Lett, 2010):
Calls of active or inactive are those of the source. The rule behind the calls is not given here.

Tests used:
[1] = target: T1, Tyrosine-protein phosphatase non-receptor type 1 (Homo sapiens, UniProt P18031); experiment: Inhibition of PTP1B expressed in Escherichia coli assessed as p-nitrophenol release from pNPP substrate preincubated for 10 mins
T1 sequence (P18031 whole entry): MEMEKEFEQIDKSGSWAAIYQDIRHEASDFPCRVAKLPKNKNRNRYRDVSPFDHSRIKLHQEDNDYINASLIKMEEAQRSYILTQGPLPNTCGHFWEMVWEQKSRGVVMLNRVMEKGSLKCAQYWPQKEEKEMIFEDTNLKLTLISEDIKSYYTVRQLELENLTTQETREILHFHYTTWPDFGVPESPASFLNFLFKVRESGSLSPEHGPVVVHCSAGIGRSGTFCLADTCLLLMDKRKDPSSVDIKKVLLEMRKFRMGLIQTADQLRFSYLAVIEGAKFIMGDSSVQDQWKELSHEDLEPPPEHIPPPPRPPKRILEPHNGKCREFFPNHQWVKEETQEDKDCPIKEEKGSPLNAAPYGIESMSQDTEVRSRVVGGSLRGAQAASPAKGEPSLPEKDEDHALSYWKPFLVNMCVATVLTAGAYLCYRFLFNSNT
Procedure, shortened: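 IC50 values against the PTP panel, with enzymes prepared as described in the supplementary material. Values are means ± SD of two or more experiments.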

[2] = target: T2, Tyrosine-protein phosphatase non-receptor type 1 (Homo sapiens) (UniProt P18031); experiment: Competitive inhibition of PTP1B expressed in Escherichia coli
T2 sequence (whole entry): T1 sequence (P18031 whole entry)

Mus musculus [3] = experiment: Toxicity in high fat diet-fed diabetic C57BL/6J Jms Slc mouse model assessed as dark-brownish spots in liver at 4.8 mg/day administered with food for 4 weeks; details: in vivo, po, 672 h
Mus musculus [4] = experiment: Antidiabetic activity in high fat diet-fed diabetic C57BL/6J Jms Slc mouse model assessed as normalization of blood glucose level at 2.6 mg/day administered with food for 4 weeks measured 60 mins after last dose by glucose tolerance test; assay type: functional, organism-based
Procedure, shortened: (§1)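 Mice were male C57BL/6J Jms Slc, 5 wk old after 1 wk acclimatization. They were fed a 45%-fat HFD for 8 wk, then HFD with compound mixed in (1.0 g/kg diet, about 2.6 mg/day/mouse, 78 mg/day/kg) for 4 wk. Each mouse was fasted 6 h from the start of the light cycle and fasting glucose was measured. Glucose 1.0 g/kg was then given i.p., with readings at 60 and 90 min.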

Mus musculus [5] = experiment: Antiobesity activity in high fat diet-fed diabetic C57BL/6J Jms Slc mouse model assessed as decrease in total cholesterol level in serum at 2.6 mg/day administered with food for 4 weeks; assay type: functional
Procedure, shortened: (§2)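 DIO mice were fed HFD for 8 wk, then HFD containing 0.1% w/w compound (about 2.6 mg/day/mouse) for 4 wk. At the end of feeding, mice were deprived of food overnight. Serum total cholesterol, triglyceride and NEFA were then measured. Values are mean ± SEM.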

Mus musculus [6] = experiment: Antiobesity activity in high fat diet-fed diabetic C57BL/6J Jms Slc mouse model assessed as decrease in non-esterified free fatty acid level in serum at 2.6 mg/day administered with food for 4 weeks; assay type: functional; procedure, shortened: as §2
[7] = target: T3, Peroxisome proliferator-activated receptor gamma (Homo sapiens) (UniProt P37231); experiment: Agonist activity at PPARgamma expressed in HepG2 cells co-expressing PPRE assessed as concentration required for maximal activation after 24 hrs by luciferase reporter gene assay; assay type: functional, cell-based
T3 sequence (whole entry): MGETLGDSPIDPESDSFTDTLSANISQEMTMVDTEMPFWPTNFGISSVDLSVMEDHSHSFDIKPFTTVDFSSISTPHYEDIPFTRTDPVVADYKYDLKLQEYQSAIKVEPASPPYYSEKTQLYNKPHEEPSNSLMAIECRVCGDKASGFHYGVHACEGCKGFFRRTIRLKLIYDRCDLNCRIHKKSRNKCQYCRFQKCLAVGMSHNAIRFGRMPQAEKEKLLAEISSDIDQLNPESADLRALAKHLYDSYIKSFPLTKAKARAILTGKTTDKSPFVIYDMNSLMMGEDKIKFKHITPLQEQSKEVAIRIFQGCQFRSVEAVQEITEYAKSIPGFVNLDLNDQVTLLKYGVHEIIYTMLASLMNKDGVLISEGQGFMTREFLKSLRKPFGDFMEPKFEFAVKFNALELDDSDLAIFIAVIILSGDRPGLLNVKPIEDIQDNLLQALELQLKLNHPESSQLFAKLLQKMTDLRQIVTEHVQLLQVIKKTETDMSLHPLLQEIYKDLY

[8] = target: T4, Peroxisome proliferator-activated receptor gamma (Homo sapiens, UniProt P37231); experiment: Agonist activity at PPARgamma expressed in HepG2 cells co-expressing PPRE assessed as transcriptional activation after 24 hrs by luciferase reporter gene assay; assay type: functional, cell-based
T4 sequence (P37231 whole entry): T3 sequence (whole entry)
Procedure, shortened: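 HepG2 cells were transfected with a PPRE-driven luciferase reporter plus CMV-βGal. The basic luciferase reporter without a PPRE site served as the negative control. Compounds were added 6 h after transfection. Cells were lysed 24 h later. Luciferase activity was read on a luminometer and normalized to β-galactosidase for transfection efficiency. Two independent experiments; error as SEM.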

Mus musculus [9] = experiment: Antiobesity activity in high fat diet-fed diabetic C57BL/6J Jms Slc mouse model assessed as reduction in body weight at 2.6 mg/day administered with food for 4 weeks; assay type: functional
Procedure, shortened: (§3)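 DIO male C57BL/6J Jms Slc mice were fed a 45%-fat HFD for 8 wk, then HFD with 0.1% w/w compound in feed (about 2.6 mg/day/mouse) for 4 wk. A 10%-fat LFD lean group ran throughout. Measures were weight gain, feed efficiency (weight gain/kcal ×100), and epididymal and retroperitoneal fat pad weights. n = 8/group; mean ± SEM; one-way ANOVA.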

Mus musculus [10] = experiment: Antiobesity activity in high fat diet-fed diabetic C57BL/6J Jms Slc mouse model assessed as decrease in retroperitoneal fat at 2.6 mg/day administered with food for 4 weeks; assay type: functional; procedure, shortened: as §3
Mus musculus [11] = experiment: Antiobesity activity in high fat diet-fed diabetic C57BL/6J Jms Slc mouse model assessed as decrease in serum triglyceride level at 2.6 mg/day administered with food for 4 weeks; assay type: functional; procedure, shortened: as §2
Mus musculus [12] = experiment: Antiobesity activity in high fat diet-fed diabetic C57BL/6J Jms Slc mouse model assessed as decrease in epididymal fat at 2.6 mg/day administered with food for 4 weeks; assay type: functional; procedure, shortened: as §3
Mus musculus [13] = experiment: Antidiabetic activity in high fat diet-fed diabetic C57BL/6J Jms Slc mouse model assessed as normalization of blood glucose level at 2.6 mg/day administered with food for 4 weeks measured 90 mins after last dose by glucose tolerance test; assay type: functional, organism-based; procedure, shortened: as §1
Mus musculus [14] = experiment: Antiobesity activity in high fat diet-fed diabetic C57BL/6J Jms Slc mouse model assessed as weight gain/kcal at 2.6 mg/day administered with food for 4 weeks; assay type: functional; procedure, shortened: as §3

Row | SMILES | IC50 [1] [µM] | other results
1 | O=C1NC(=O)/C(=C/c2ccc(OCc3ccc(F)cc3)cc2OCc2ccccc2)S1 | 9 | 
2 | Cc1ccc(S(=O)(=O)Oc2cc(OCc3cc(C(F)(F)F)cc(C(F)(F)F)c3)c(/C=C3\SC(=O)NC3=O)cc2Br)cc1 | 2 | 
3 | O=C1NC(=O)/C(=C/c2ccc(OCc3ccccc3)cc2OCc2ccc(C(F)(F)F)cc2)S1 | 4 | 
4 | O=C1NC(=O)/C(=C/c2cc(Br)c(OCc3ccc(C(F)(F)F)cc3)cc2OCc2ccc(C(F)(F)F)cc2)S1 | 1.4 | 
5 | O=C1NC(=O)/C(=C/c2ccc(OCc3cccnc3)cc2OCc2ccc(C(F)(F)F)cc2)S1 | 12 | 
6 | O=C1NC(=O)/C(=C/c2ccc(OCc3ccccn3)cc2OCc2ccc(C(F)(F)F)cc2)S1 | 12 | 
7 | O=C1NC(=O)/C(=C/c2ccc(OS(=O)(=O)c3ccc(Br)cc3)cc2OCc2ccc(S(=O)(=O)N3CCOCC3)cc2)S1 | 14 | 
8 | Cc1ccc(S(=O)(=O)Oc2ccc(/C=C3\SC(=O)NC3=O)c(OS(=O)(=O)c3ccc(C)cc3)c2)cc1 | 16 | 
9 | CC(=O)Nc1ccc(COc2cc(OS(=O)(=O)c3ccc(C)cc3)ccc2/C=C2\SC(=O)NC2=O)cc1 | 33 | 
10 | Cc1ccc(S(=O)(=O)Oc2ccc(/C=C3\SC(=O)NC3=O)c(OCc3ccc(C(F)(F)F)cc3)c2)cc1 | 2.3 | 
11 | Cc1ccc(S(=O)(=O)Oc2ccc(/C=C3\SC(=O)NC3=O)c(OCc3ccc(NC(=O)c4cccc(C(F)(F)F)c4)cc3)c2)cc1 | 11 | 
12 | O=C1NC(=O)/C(=C/c2ccc(OCc3ccc(S(=O)(=O)N4CCOCC4)cc3)cc2OCc2ccc(C(F)(F)F)cc2)S1 | 19 | 
13 | O=C(O)COc1cc(OCc2ccccc2)ccc1/C=C1\SC(=O)NC1=O | 136 | 
14 | O=C1NC(=O)/C(=C/c2ccc(OS(=O)(=O)c3ccc(Br)cc3)cc2OCc2ccc(C(F)(F)F)cc2)S1 | 6 | 
15 | O=C1NC(=O)/C(=C/c2ccc(OCc3ccc(F)cc3)cc2OCc2ccc(C(F)(F)F)cc2)S1 | 4 | 
16 | O=C1NC(=O)/C(=C/c2ccc(OCc3ccc(C(F)(F)F)cc3)cc2OCc2ccc(C(F)(F)F)cc2)S1 | 9 | 
17 | O=C1NC(=O)/C(=C/c2ccc(OCc3ccccc3)cc2OCc2ccc(F)cc2)S1 | 9 | 
18 | O=C1NC(=O)/C(=C/c2cc(Br)ccc2OCc2cc(C(F)(F)F)cc(C(F)(F)F)c2)S1 |  | inhibition [2]: Active; Activity (Mus musculus [3]): Toxic; Activity (Mus musculus [4]): Active; Activity (Mus musculus [5]): 125 mg/dL; Activity (Mus musculus [6]): 0.22 mM; Activity [7]: 4 µM; EC50 [8]: 0.87 µM; Activity (Mus musculus [9]): 2.16 g; Activity (Mus musculus [10]): 0.42 g; Activity (Mus musculus [11]): 78 mg/dL; Activity (Mus musculus [12]): 1.27 g; Activity (Mus musculus [13]): Active; feed efficiency (Mus musculus [14]): 0.68 g/100 kcal
19 | O=C1NC(=O)/C(=C/c2ccc(OCc3ccccc3)cc2OCc2ccccc2)S1 | 10 | 
20 | O=C1NC(=O)/C(=C/c2ccc(OCc3ccc(NC(=O)c4cccc(C(F)(F)F)c4)cc3)cc2OCc2ccc(C(F)(F)F)cc2)S1 | 6 | 
21 | O=C1NC(=O)/C(=C/c2ccc(OCc3ccc(F)cc3)cc2OCc2ccc(F)cc2)S1 | 8 | 
